The target of assay [1] is T1, Proteasome Macropain subunit MB1 (Homo sapiens, UniProt P28074).
T1 sequence (P28074 whole entry): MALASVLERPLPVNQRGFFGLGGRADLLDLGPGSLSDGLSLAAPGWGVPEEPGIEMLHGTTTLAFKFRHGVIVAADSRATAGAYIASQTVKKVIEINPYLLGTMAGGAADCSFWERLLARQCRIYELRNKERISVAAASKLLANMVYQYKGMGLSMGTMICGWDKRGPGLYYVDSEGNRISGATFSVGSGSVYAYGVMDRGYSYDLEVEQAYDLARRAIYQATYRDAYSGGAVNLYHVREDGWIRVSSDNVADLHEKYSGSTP
Kind of assay: Inhibition of 20S proteosome beta 5 purified from human HCT116 cells using Suc-LLVY-AMC as substrate incubated for 30 to 120 mins by fluorimetry. The procedure, abridged:
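Semipurified proteasomes were pretreated with compound at 0.01–100 μM in activity buffer. Fluorogenic AMC substrates were used: Z-LLE-AMC for PGPH (β1), Boc-LRR-AMC for T-L (β2) and Suc-LLVY-AMC for ChT-L (β5). IC50 reported as mean ± SEM of three independent experiments.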

Assay [2] deals with HCT-116. In words: Induction of apoptosis in human HCT116 cells assessed as viable cells at 1 uM incubated for 48 hrs by annexin-V FITC and propidium iodide staining based flow cytometry relative to control. The format is functional. The settings on record: HCT-116, 48 h, read-out: Activity. The procedure, abridged: (§1)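 HCT116 tumour cells cultured 48 or 72 h with or without compound at 1 μM. Cells were stained with Annexin V and propidium iodide. Annexin V+/PI− was scored as early apoptotic and Annexin V+/PI+ as late apoptotic. Percentages of cells were read from dot plots, with three experiments run.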
(In flow cytometry, cells or beads pass a laser one at a time.)

In assay [3] the test system is HCT-116. Kind of assay: Induction of apoptosis in human HCT116 cells assessed as necrotic cells at 1 uM incubated for 72 hrs by annexin-V FITC and propidium iodide staining based flow cytometry relative to control. The format is functional. The method in brief:
as §1

The test system of assay [4] is HCT-116. Kind of assay: Induction of apoptosis in human HCT116 cells assessed as early apoptotic cells at 1 uM incubated for 48 hrs by annexin-V FITC and propidium iodide staining based flow cytometry relative to control. It is filed as functional. The procedure, abridged: as §1
The subject of assay [5] is HCT-116. In words: Induction of apoptosis in human HCT116 cells assessed as necrotic cells at 1 uM incubated for 48 hrs by annexin-V FITC and propidium iodide staining based flow cytometry relative to control. It is filed as functional. The method in brief:
as §1

In assay [6] the test system is HCT-116. Kind of assay: Induction of apoptosis in human HCT116 cells assessed as viable cells at 1 uM incubated for 72 hrs by annexin-V FITC and propidium iodide staining based flow cytometry relative to control. The format is functional. To be noted: HCT-116, 72 h, read-out: Activity. The method in brief: as §1
The test system of assay [7] is HCT-116. Kind of assay: Induction of apoptosis in human HCT116 cells assessed as early apoptotic cells at 1 uM incubated for 72 hrs by annexin-V FITC and propidium iodide staining based flow cytometry relative to control. It is filed as functional. The procedure, abridged:
as §1

The test system of assay [8] is HCT-116. In words: Induction of apoptosis in human HCT116 cells assessed as late apoptotic cells at 1 uM incubated for 72 hrs by annexin-V FITC and propidium iodide staining based flow cytometry relative to control. It is filed as functional. The procedure, abridged: as §1
The subject of assay [9] is HCT-116. Kind of assay: Induction of apoptosis in human HCT116 cells assessed as late apoptotic cells at 1 uM incubated for 48 hrs by annexin-V FITC and propidium iodide staining based flow cytometry relative to control. The format is functional. The procedure, abridged:
as §1

The test system of assay [10] is HCT-116. Kind of assay: Antiproliferative activity against human HCT116 cells assessed as reduction in cell viability incubated for 72 hrs by MTT assay. It is filed as functional, cell-based. The settings on record: HCT-116, 72 h. The method in brief:
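HCT116 human colorectal carcinoma cells exposed to compounds at 0.1–100 μM. IC50 for proliferation reported as mean ± SEM of three independent experiments.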
(Tetrazolium dyes change colour on reduction, which living cells bring about.)

The species named for assay [11] is Homo sapiens. Kind of assay: Selectivity ratio of IC50 of 20S proteosome beta 1 purified from human HCT116 cells to IC50 of 20S proteosome beta 5 purified from human HCT116 cells.
For assay [12], the species on record is Homo sapiens. Kind of assay: Selectivity ratio of IC50 of 20S proteosome beta 2 purified from human HCT116 cells to IC50 of 20S proteosome beta 5 purified from human HCT116 cells.
The species named for assay [13] is Homo sapiens. In words: Selectivity index, ratio of IC50 of 20S proteosome beta 5 purified from human HCT116 cells to IC50 of 20S proteosome beta 2 purified from human HCT116 cells.
The species named for assay [14] is Homo sapiens. Kind of assay: Selectivity index, ratio of IC50 of 20S proteosome beta 1 purified from human HCT116 cells to IC50 of 20S proteosome beta 2 purified from human HCT116 cells.

SMILES strings stand for the structures. Residues, ends and D or L forms follow the SMILES beside them. *: point of attachment. Cbz = O=C(OCc1ccccc1)* Some results are limits rather than exact numbers.

`CC(C)C[C@H](NC(=O)OCc1ccccc1)C(=O)N[C@@H](CC(C)C)C(=O)N[C@@H](CC(C)C)C(=O)C(=O)N1CCc2ccccc2C1`: half-maximal inhibition in assay [1] (IC50) was put at 0.77 µM.
`CC(C)C[C@H](NC(=O)OCc1ccccc1)C(=O)N[C@@H](Cc1cccc2ccccc12)C(O)C(=O)NCc1ccccc1` (stereo not given in full): the IC50 (as a rule, the concentration needed to halve the response being measured) in assay [1] is more than 100 µM.
The same measure, in the same setting: to `CC(C)C[C@H](NC(=O)OCc1ccccc1)C(=O)N[C@@H](CC(C)C)C(=O)N[C@@H](CC(C)C)C(O)C(=O)N1CCc2ccccc2C1` (stereo not given in full) belongs more than 100 µM.
On to `CC(C)CNC(=O)C(=O)[C@H](CC(C)C)NC(=O)[C@H](CC(C)C)NC(=O)[C@H](CC(C)C)NC(=O)OCc1ccccc1`, for which the viability at 1 µM amounted to 55.4% in the assay on HCT-116 [2] and 48.8% in the assay with HCT-116 [6]. In addition, the Activity in the assay on HCT-116 [3] was determined as 1.91%; with HCT-116 [4], 20.7%; in the assay on HCT-116 [5], 1.53%; in the assay with HCT-116 [7], 10.5%; in the assay on HCT-116 [8], 38.8%; in the assay with HCT-116 [9], 22.3%. Moreover, the IC50 in assay [1] amounted to 0.012 µM; in the assay on HCT-116 [10], 0.81 µM.
In turn, `CC(C)C[C@H](NC(=O)OCc1ccccc1)C(=O)N[C@@H](CC(C)C)C(=O)N[C@@H](CC(C)C)C(O)C(=O)Nc1cccc2ccccc12` (stereo not given in full) displayed an IC50 in [1] of 8.1 µM.
Turning to `CC(C)C[C@H](NC(=O)OCc1ccccc1)C(=O)N[C@@H](CC(N)=O)C(=O)C(=O)NCc1ccccc1`, the IC50 in [1] was more than 100 µM.
In [1], `CC(C)C[C@H](NC(=O)OCc1ccccc1)C(=O)N[C@@H](CC(C)C)C(=O)N[C@@H](CC(C)C)C(O)C(=O)NCc1ccccc1` (stereo not given in full) gave a concentration for half-maximal inhibition (IC50) of 0.53 µM.
For the compound `CC(C)C[C@H](NC(=O)OCc1ccccc1)C(=O)N[C@@H](CC(C)C)C(=O)C(=O)NCc1ccccc1`, the IC50 in [1] is 0.92 µM; in the assay on HCT-116 [10], 8.6 µM.
In [1], `CC(C)C[C@H](NC(=O)OCc1ccccc1)C(=O)N[C@@H](CC(C)C)C(=O)N[C@@H](CC(C)C)C(O)C(=O)N1CCOCC1` (stereo not given in full) had an IC50 of more than 100 µM.
Same read-out and setting: to `CC(C)C[C@H](NC(=O)OCc1ccccc1)C(=O)N[C@@H](Cc1ccc(O)cc1)C(O)C(=O)NCc1ccccc1` (stereo not given in full) belongs 70.4 µM.
Take `CC(C)C[C@H](NC(=O)OCc1ccccc1)C(=O)N[C@@H](CC(C)C)C(=O)N[C@@H](CC(C)C)C(=O)C(=O)Nc1cccc2ccccc12`: the viability at 1 µM stood at 45.1% in the assay with HCT-116 [2] and 27.1% with HCT-116 [6]. Also, the Ratio IC50 in the assay listed under Homo sapiens [11] is 8200; in the assay listed under Homo sapiens [12], more than 14200. The Activity in the assay on HCT-116 [3] was determined as 2.29%; in the assay on HCT-116 [4] it was 22.6%; in the assay on HCT-116 [5], 2.77%; in the assay with HCT-116 [7], 11.3%; in the assay on HCT-116 [8], 59.4%; with HCT-116 [9] it was 29.5%. The IC50 in assay [1] is 0.007 µM; with HCT-116 [10], less than 0.1 µM.
In the case of `CC(C)C[C@H](NC(=O)OCc1ccccc1)C(=O)N[C@@H](Cc1ccc(O)cc1)C(=O)C(=O)NCc1ccccc1`, the results for the IC50 (in [1]; in the assay on HCT-116 [10]) were 12.4 µM and more than 100 µM, respectively.
Consider `CC(C)C[C@@H](C=O)NC(=O)[C@H](CC(C)C)NC(=O)[C@H](CC(C)C)NC(=O)OCc1ccccc1` [MG-132] (Cbz-Leu-Leu-Leu-aldehyde), for which, in the assay with HCT-116 [10], the 50% inhibitory concentration (IC50) is 0.82 µM.
Compound `CC(C)C[C@H](NC(=O)OCc1ccccc1)C(=O)N[C@@H](C(C)C)C(O)C(=O)NCc1ccccc1` (stereo not given in full) returned an IC50 in [1] of 82.1 µM.
Take `CC(C)C[C@H](NC(=O)OCc1ccccc1)C(=O)N[C@@H](CC(C)C)C(=O)N[C@@H](CC(C)C)C(=O)C(=O)N1CCOCC1`: inhibition in assay [1] was half-maximal at 0.48 µM (IC50).
For the compound `CC(C)C[C@H](NC(=O)OCc1ccccc1)C(=O)N[C@H](C(=O)C(=O)NCc1ccccc1)C(C)C`, the values for the Ratio IC50 in the assay filed under Homo sapiens [13] and in the assay filed under Homo sapiens [14] were 30 and 7, respectively. 63.3 µM corresponded to half-maximal inhibition in assay [1] (IC50).
`CC(C)C[C@H](NC(=O)OCc1ccccc1)C(=O)N[C@@H](CC(C)C)C(O)C(=O)NCc1ccccc1` (stereo not given in full) registered an IC50 in [1] of 50.2 µM.
Same read-out and setting: to `CC(C)C[C@H](NC(=O)OCc1ccccc1)C(=O)N[C@@H](CC(C)C)C(=O)N[C@@H](CC(C)C)C(O)C(=O)NCc1ccc(F)cc1` (stereo not given in full) belongs more than 100 µM; to `CC(C)C[C@H](NC(=O)OCc1ccccc1)C(=O)N[C@@H](CC(N)=O)C(O)C(=O)NCc1ccccc1` (stereo not given in full), more than 100 µM.
Regarding `CC(C)C[C@H](NC(=O)OCc1ccccc1)C(=O)N[C@@H](CC(C)C)C(=O)N[C@@H](CC(C)C)C(=O)C(=O)NCc1ccc(F)cc1`, the IC50 in [1] was 0.056 µM; in the assay with HCT-116 [10] it was 0.93 µM.
Taken in the same sequence, the figures for `CC(C)C[C@H](NC(=O)OCc1ccccc1)C(=O)N[C@@H](CC(C)C)C(=O)N[C@@H](CC(C)C)C(=O)C(=O)NCc1ccccc1` were 0.014 µM and 0.78 µM.
`CC(C)C[C@H](NC(=O)OCc1ccccc1)C(=O)N[C@@H](Cc1ccccc1)C(=O)C(=O)NCc1ccccc1` registered an IC50 in assay [1] of 51.1 µM.
The same measure, in the same setting: next, `CC(C)C[C@H](NC(=O)OCc1ccccc1)C(=O)N[C@@H](Cc1ccccc1)C(O)C(=O)NCc1ccccc1` (stereo not given in full): more than 100 µM.
Same read-out and setting: to `CC(C)CNC(=O)C(O)[C@H](CC(C)C)NC(=O)[C@H](CC(C)C)NC(=O)[C@H](CC(C)C)NC(=O)OCc1ccccc1` (stereo not given in full) belongs more than 100 µM.

These data come from ChEMBL document CHEMBL4396921, “Synthesis and Biological Activity of Peptide α-Ketoamide Derivatives as Proteasome Inhibitors” (ACS Med Chem Lett, 2019).
